Data published in ChEMBL document CHEMBL1143989, “New anti-viral drugs for the treatment of the common cold” (Bioorg Med Chem, 2008).
Values after ≈ are worked out from the molar mass of the structure shown. Active and inactive are the calls of the source. The calls are words filed in the database; no cut-off is given here.

How the values were obtained:
[1] = molecular target: T1, Human rhinovirus A protease (Human rhinovirus sp.) (UniProt Q4U254); experiment: Inhibition of HRV14 3C protease at 0.1 uM; settings: rhinovirus B14
T1 sequence (whole entry): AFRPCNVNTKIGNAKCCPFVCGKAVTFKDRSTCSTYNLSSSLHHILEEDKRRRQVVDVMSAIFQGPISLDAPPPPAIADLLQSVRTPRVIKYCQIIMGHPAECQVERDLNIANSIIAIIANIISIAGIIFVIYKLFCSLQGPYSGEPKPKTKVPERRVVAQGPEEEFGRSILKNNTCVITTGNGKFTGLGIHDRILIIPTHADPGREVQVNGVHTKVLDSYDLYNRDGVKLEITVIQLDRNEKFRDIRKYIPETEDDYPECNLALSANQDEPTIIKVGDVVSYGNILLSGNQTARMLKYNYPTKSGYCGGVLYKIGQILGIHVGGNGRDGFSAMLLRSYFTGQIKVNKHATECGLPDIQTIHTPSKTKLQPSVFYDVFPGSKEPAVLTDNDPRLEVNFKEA

[2] = molecular target: T1, Human rhinovirus A protease (Human rhinovirus sp.); experiment: Inhibition of HRV14 3C protease at 10 uM; settings: rhinovirus B14
How it was run: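 Recombinant HRV14 3C protease at 0.7 uM with EALFQ-pNA chromogenic substrate, compound at 10 µM final, 1% DMSO final. Buffer: 25 mM Hepes pH 7.5, 150 mM NaCl, 0.12 mM DTT, 1 mM EDTA. Started by adding enzyme; A405 read at 0 and 60 min at 30 °C. Percent inhibition vs uninhibited control; duplicates, mean ± SD.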

[3] = molecular target: T1, Human rhinovirus A protease (Human rhinovirus sp.); experiment: Inhibition of HRV14 3C protease in presence of dithiothreitol; settings: rhinovirus B14
[4] = molecular target: T1, Human rhinovirus A protease (Human rhinovirus sp.); experiment: Inhibition of HRV14 3C protease at 1 uM; settings: rhinovirus B14
[5] = molecular target: T1, Human rhinovirus A protease (Human rhinovirus sp.); experiment: Inhibition of HRV14 3C protease at 0.16 to 100 uM; settings: rhinovirus B14
How it was run: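 Colorimetric HRV14 3C protease assay: 0.7 uM enzyme, EALFQ-pNA substrate, Hepes pH 7.5 buffer with 0.12 mM DTT and 1 mM EDTA. Compound tested across 0.16 to 100 µM; p-nitroaniline release read at 405 nm after 60 min at 30 °C.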

[6] = Inhibition of HRV 3C protease; parameters: species or system Human rhinovirus sp.
[7] = Cytotoxicity against human HeLa cells after 5 days; assay type: cell-based; settings: read-out: Maximal non-toxic dose 50
How it was run: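 HeLa (Ohio strain) cells plated at about 10^4 cells per ml in 24-well plates, kept at 33 °C in 3% CO2 in DMEM with 1% non-essential amino acids and 10% FCS. Exposed to decreasing compound concentrations for 5 days; viability read by neutral red uptake. MNTD50 (dose inhibiting less than 50% replication vs control) obtained by regression; triplicate.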

rhinovirus B14 = experiment: Antiviral activity against HRV14; assay type: functional, organism-based; settings: Rhinovirus B; read-out: ID50 (the source's name)
How it was run: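 HeLa (Ohio) monolayers at 33 °C, 3% CO2, in DMEM with 1% non-essential amino acids and 10% FCS. Infected with HRV-14 at MOI 0.1, then decreasing compound amounts added. After 24 h, freeze-thaw; supernatant titrated under 2% nutrient agar and plaques counted after neutral red staining. ID50 derived from plaque counts.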

Influenza A virus = experiment: Antiviral activity against WSN influenza A virus; assay type: functional, organism-based
How it was run: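 Cell-based antiviral test in the VERO/MDCK cell set, run on 24-well plates by analogy with the HeLa/rhinovirus method. Activity was scored after 48 h of incubation at 37 °C under 5% CO2.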

Human alphaherpesvirus 2 = experiment: Antiviral activity against HSV2; assay type: functional, organism-based
[8] = molecular target: T1, Human rhinovirus A protease (Human rhinovirus sp.); experiment: Inhibition of HRV14 3C protease at 1 mM; settings: rhinovirus B14

Row | Structure (SMILES) | inhibition [1] | inhibition [2] | Activity [3] | inhibition [4] | other results
1 | O=C(CBr)c1ccc2c(c1)C(=O)NC2 | 0% | 70% | inactive | 25% | –
2 | NC(=O)c1cccc(C(=O)C(F)(F)F)c1 | – | – | – | – | Activity [5]: inactive
3 | NC(=O)c1cc(C(=O)CBr)cc(C(=O)Nc2ccccc2)c1 | 8% | 86% | inactive | 27% | –
4 | NC(=O)CCN(NC(=O)[C@H](Cc1ccccc1)NC(=O)OCc1ccccc1)C(=O)CBr | – | – | – | – | IC50 [6]: 48 nM
5 | CCOC(=O)/C=C/[C@H](CCC(N)=O)CC(=O)[C@H](Cc1ccccc1)NC(=O)[C@H](CC(C)C)NC(=O)OCc1ccccc1 | – | – | – | – | IC50 [6]: 540 nM
6 | NC(=O)c1cccc(C(=O)CCl)c1 | – | > 50% | – | – | MNTC at 120 h [7]: 3.12 µg/mL
7 | NC(=O)c1cc(Cc2ccccc2)cc(C(=O)CCl)c1 | 14% | 91% | inactive | 79% | MNTC at 120 h [7]: 0.75 µg/mL; IC50 (rhinovirus B14): > 0.75 µg/mL
8 | NC(=O)c1cc(Cc2ccccc2)cc(C(=O)C(Br)Br)c1 | 14% | 75% | inactive | 27% | –
9 | NC(=O)c1cccc(C(=O)C(Br)Br)c1 | – | > 50% | – | – | –
10 | NC(=O)c1cc(Cc2ccc3ccccc3c2)cc(C(=O)CCl)c1 | 25% | 81% | inactive | 61% | MNTC at 120 h [7]: 0.75 µg/mL; IC50 (rhinovirus B14): > 0.75 µg/mL
11 | NC(=O)c1cccc(C(=O)C(Cl)Cl)c1 | – | > 50% | – | – | –
12 | NC(=O)c1cccc(C(=O)CBr)c1 | 4% | 85% | inactive | 23% | Activity (Influenza A virus): Active; MNTC at 120 h [7]: > 100 µg/mL; Activity (Human alphaherpesvirus 2): Active; IC50 (rhinovirus B14): 25 µg/mL (≈ 103 µM)
13 | CC(=O)N[C@@H](CC(C)C)C(=O)N[C@@H](CC(C)C)C(=O)N[C@H](C=O)CCCNC(=N)N | – | – | – | – | inhibition [8]: 57%
14 | NC(=O)c1cc(Cc2ccccc2)cc(C(=O)CBr)c1 | 0% | 68% | inactive | 30% | –
15 | CCOC(=O)CCn1c(=O)c2ccccc2n(CC(=O)c2ccccc2)c1=O | – | – | – | – | IC50 [6]: 55400 nM
16 | CCOC(=O)/C=C/[C@H](C[C@@H]1CCNC1=O)NC(=O)[C@@H](CC(=O)[C@@H](NC(=O)c1cc(C)on1)C(C)C)Cc1ccc(F)cc1 | – | – | inactive | – | –
17 | NC(=O)c1cc(Cc2ccc3ccccc3c2)cc(C(=O)CBr)c1 | 12% | 83% | inactive | 39% | –
18 | NC(=O)c1cc(Cc2ccc3ccccc3c2)cc(C(=O)C(Br)Br)c1 | – | > 70% | – | – | –
19 | NC(=O)c1cc(C(=O)CBr)cc(C(=O)Nc2ccc3ccccc3c2)c1 | 5% | 80% | inactive | 19% | –
